# High-throughput results: PubChem BioAssay, Sanford-Burnham Center for Chemical Genomics
# A selection: hits, their analogues and other compounds. The true share with any hit is near 2.3%.
# CSN deneddyl inh: inhibitors of CSN-mediated cullin deneddylation, primary screen, biochemical, fluorescence polarization, uHTS. COP9 signalosome complex subunit 5 (Homo sapiens), Q92905. Purified CSN, SCF-Nedd8-OG deneddylation. inhibition, % at 12.5 µM. hit rate 0.38% among 360,000. AID 651999, 2013;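 active means pattern-corrected inhibition above about 35%, with an unprinted fluorescence ratio check between 0.5 and 1.5, limit read from the data, passing the limit was not always enough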
# Target sequence (Q92905 whole entry, looked up, one chain of several): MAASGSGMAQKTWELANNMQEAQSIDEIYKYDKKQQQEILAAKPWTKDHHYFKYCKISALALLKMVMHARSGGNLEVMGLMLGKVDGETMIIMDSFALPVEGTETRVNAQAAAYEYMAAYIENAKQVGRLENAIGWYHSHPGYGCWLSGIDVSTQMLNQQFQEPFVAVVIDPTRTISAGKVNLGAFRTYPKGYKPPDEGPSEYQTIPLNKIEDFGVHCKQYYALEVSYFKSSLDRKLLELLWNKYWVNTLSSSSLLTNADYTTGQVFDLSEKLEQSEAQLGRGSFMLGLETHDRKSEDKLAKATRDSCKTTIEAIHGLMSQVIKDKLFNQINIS
#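 Assay system: HEK293T-derived human Csn5 enzyme; quantity: 0.24 nM enzyme; medium: Tris/NaCl/DTT buffer, pH 7.5; also added: substrate SCFSkp2-Nedd8OG, 10 nM; doses: 12.5 µM compound; schedule: 90 min reaction at room temperature; signal: FP; read-out: % inhibition of substrate cleavage by Csn5; benchmarks: substrate-only high control, full reaction low control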
# DNMT1 block: human DNMT1 methyltransferase inhibitors, primary screen, biochemical, molecular beacon, fluorescence, HinP1I cleavage, uHTS; DNA (cytosine-5)-methyltransferase 1 (Homo sapiens), P26358; inhibition (reported as % activation of signal), % at 10 µM; hit rate 0.83% among 360,000; AID 588458, 2011
# Rpn11 inh: Rpn11 (PSMD14) deubiquitinase inhibitors, primary screen, biochemical, fluorescence polarization, uHTS. AID 588493, 2011. human 26S proteasome, Ub4-pepOG fluorescence polarization; 20S core pre-blocked with epoxomicin. hit rate 0.59% among 360,000. inhibition, % at 20 µM. 26S proteasome non-ATPase regulatory subunit 14 (Homo sapiens), O00487;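 active means inhibition at 20 µM, scaled to each plate's controls, above about 33%, limit read from the data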
# MT1-MMP act inh: blockers of MT1-MMP proenzyme processing, primary screen, HT1080 RFP-PRO-GFP cells, GFP/RFP fluorescence; Matrix metalloproteinase-14 (Homo sapiens), P50281; GFP/RFP ratio fluorescence, overnight; percent of plate control window, DMSO zero; GFP/RFP ratio change, % at 20 µM; hit rate 0.061% among 360,000;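 active means GFP/RFP ratio change of at least 30% with cell ATP level not reduced by more than half and red fluorescence within 50% of control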
#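 Read-out: GFP/RFP fluorescence ratio; Test system: RFP-PRO-GFP reporter HT1080 cells; Compound dosing: single-point 20 µM compound, 1% DMSO; Times: overnight compound exposure at 37 °C.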
# SKN-1 block: suppressors of acrylamide-induced Pgst-4::GFP reporter in worms, primary screen, SKN-1 inhibitor project, whole organism, uHTS, GFP/RFP fluorescence ratio, strain VP596; inhibition, % at 21.8 µM; C. elegans VP596 Pgst-4::GFP/RFP ratio, 24 h; hit rate 0.49% among 360,000;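 active means interference check ratio from 0.5 to 1.5 plus GFP to RFP signal ratio inhibition reaching or exceeding a fixed threshold, cut at about 30% in these data, passing the limit was not always enough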
# SUMO1-SIM PPI: modulators of SUMO1 protein-protein interactions, primary screen, biochemical, uHTS | Small ubiquitin-related modifier 1 (Homo sapiens), P63165 | SUMO1 binding to a labelled peptide, TR-FRET, 1 h | inhibition, % at 20 µM | hit rate 0.33% among 360,000 | AID 602429, 2012; in the data active means inhibition above about 37%
# Target sequence (P63165 whole entry, looked up): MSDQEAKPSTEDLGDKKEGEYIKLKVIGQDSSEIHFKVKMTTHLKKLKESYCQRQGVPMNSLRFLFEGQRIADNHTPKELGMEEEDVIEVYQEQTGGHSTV
# CSN deneddyl val: Csn5 deneddylation inhibitors, confirmation, biochemical, fluorescence polarization, single concentration, SCF-Nedd8OG substrate | shares compounds with CSN deneddyl inh | Csn5 deneddylation of SCF-Nedd8OG, 90 min | inhibition, % at 16.6 µM | hit rate 62% among 540 | AID 720654, 2013
# MMP2 cntr CSN: MMP-2 protease inhibition counter-screen, confirmation, counter-screen for CSN deneddylation inhibitor project, biochemical, fluorescence, single concentration; shares compounds with CSN deneddyl inh; recombinant MMP-2, FRET substrate fluorescence, 60 min; inhibition, % at 16.6 µM; hit rate 33% among 540;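 active means corrected plate-normalized z-score of 5 or more, or -5 or less, or inhibition of 15% or more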
# Thrombin counter: thrombin (bovine) inhibition, counter-screen for CSN hits. bovine thrombin cleavage of Ub4-pepOG, fluorescence polarization. shares compounds with CSN deneddyl inh. inhibition, % at 16.6 µM. hit rate 49% among 540. AID 720656;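 active means inhibition at or above a set limit, with a fluorescence interference ratio between 0.5 and a set maximum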
# A number is an active result; i = inactive; nt = not tested or not shown. Unless noted, no stated cut-off is given here; in the data, active means inhibition above about 50%; inactive means the rest.
SMILES,CSN deneddyl inh,DNMT1 block,Rpn11 inh,MT1-MMP act inh,SKN-1 block,SUMO1-SIM PPI,CSN deneddyl val,MMP2 cntr CSN,Thrombin counter
CC1(C(=O)NS(=O)(=O)c2cccs2)CCN1C(=O)c1ccccc1 (stereo not drawn),i,i,i,i,i,i,nt,nt,nt
CCCCCc1c(-c2ccc(OC)cc2)ncn1CCc1ccccc1OC,i,nt,nt,i,i,i,nt,nt,nt
CCOC1=C/C(=C/c2c(N)n3nc(-c4ccccc4)sc3nc2=O)C=CC1=O,41,i,nt,i,i,i,i,i,64
COC(=O)NC1CCC(CC2CCC(NC(=O)OC)CC2)CC1 (stereo not drawn),i,i,i,i,i,i,nt,nt,nt
COC1=C/C(=C/c2c(N)n3nc(-c4ccc(C)cc4)sc3nc2=O)C=CC1=O,78,i,nt,i,i,i,nt,i,76
O=C(N/N=C/c1c(O)ccc2ccccc12)c1ccc(Br)o1,37,i,i,i,i,i,66,i,i
CCCCN(C)CC(O)Cn1cc(/C=C/C(=O)c2cccs2)c2ccccc21 (stereo not drawn),41,i,nt,i,i,i,67,i,32
COc1ccccc1-n1c2nc3ccccc3nc2c2c(=O)n(-c3cc(C)cc(C)c3)cnc21,i,i,i,i,i,i,nt,nt,nt
Cc1nc2ccc(C(=O)N3c4ccccc4N=C(c4ccc5c(c4)OCO5)C3C(=O)NCc3ccccc3)cc2[nH]1 (stereo not drawn),i,nt,nt,i,i,i,nt,nt,nt
O=C1C(=O)c2ccc(-c3ccccc3)cc2-c2ccccc21,57,106,i,i,i,41,i,i,i
O=C1/C(=C/c2ccc(O)cc2)SC(=S)N1CC1CCCO1 (stereo not drawn),94,i,nt,i,i,i,i,i,i
COc1ccccc1N1N=C(c2ccc([N+](=O)[O-])cc2)CC1c1ccccc1 (stereo not drawn),38,i,nt,i,i,i,107,i,25
Cc1c(N2C(=O)/C(=C/c3ccc(N(C)C)cc3)N(C)C2=S)c(=O)n(-c2ccccc2)n1C,61,i,nt,i,i,i,i,i,74
O=[N+]([O-])c1ccc(N2N=C(c3ccco3)CC2c2ccccc2)cc1 (stereo not drawn),42,i,nt,i,i,i,83,i,36
CCc1ccc(-c2cc(C(=O)N/N=C/c3ccccn3)[nH]n2)cc1,i,i,i,i,i,i,nt,nt,nt
NC(=O)c1ccc(CSc2nc3ccccc3s2)cc1,i,i,i,i,i,i,nt,nt,nt
COc1cc(N=Nc2cccc(S(N)(=O)=O)c2)c2ccccc2c1N,46,i,92,i,i,i,82,i,26
N#Cc1c(SCC(=O)Nc2nc3ccccc3s2)sc2c(O)cc(=O)[nH]c12,40,91,i,i,i,i,77,i,i
CC1(Cc2ccccc2OC(F)(F)F)C(=O)Nc2c(Cl)ccc(Cl)c21 (stereo not drawn),i,i,i,i,i,i,nt,nt,nt
O=[N+]([O-])c1ccc(-c2ccc(/C=N/Nc3nc(N4CCCC4)nc(N4CCCC4)n3)o2)cc1,i,i,nt,i,i,i,nt,nt,nt
Cc1cccc(N(CC(=O)NCCSCc2ccco2)S(=O)(=O)c2ccccc2)c1,i,i,i,i,i,i,nt,nt,nt
CSCCC(c1nc2ccccc2[nH]1)n1c(=O)c(-c2ccco2)nc2ccccc21 (stereo not drawn),i,nt,nt,i,i,i,nt,nt,nt
CCCC(=O)O[C@]1(C(=O)COC(C)=O)CC[C@H]2[C@@H]3C[C@H](F)C4=CC(=O)C=C[C@]4(C)[C@@]3(F)[C@@H](O)C[C@@]21C,i,i,i,i,i,i,nt,nt,nt
N#C/C(=C\c1c(N(Cc2ccccc2)Cc2ccccc2)nc2ccccn2c1=O)C(N)=O,i,i,i,i,i,i,nt,nt,nt
CCOC(=O)c1ccc(NC(=O)C2CCN(S(=O)(=O)CC)CC2)cc1,i,i,i,i,i,i,nt,nt,nt
SMILES,CSN deneddyl inh,DNMT1 block,Rpn11 inh,MT1-MMP act inh,SKN-1 block,SUMO1-SIM PPI,CSN deneddyl val,MMP2 cntr CSN,Thrombin counter
O=C(NCc1ccccc1C(F)(F)F)c1cccc2c1C(=O)c1ccc(N3CCC(N4CCCCC4)CC3)cc1S2(=O)=O,143,i,nt,i,i,50,i,-45,46
O=C1/C(=C/C=C/c2ccco2)SC(=S)N1c1ccc(O)cc1,57,93,95,i,i,60,64,31,42
CSc1cccc(NC(=O)CCc2ccccc2)c1,i,i,i,i,i,i,nt,nt,nt
O=C1NC(=S)S/C1=C/c1ccc(OC(=O)c2ccco2)cc1,41,i,nt,i,i,i,69,19,36
COc1ccc(C2=NOC(Cn3nc(-c4ccccc4)cc3C(=O)NCc3cccc(C(F)(F)F)c3)C2)cc1 (stereo not drawn),i,i,i,i,i,i,nt,nt,nt
Cc1cc(C)nc(NN2C(=O)/C(=C/c3ccc(O)cc3)SC2=S)n1,92,i,nt,i,i,i,i,i,83
CCC1C/C(=C\c2cc(OC)c(OC)cc2OC)C(=O)/C(=C/c2cc(OC)c(OC)cc2OC)C1 (stereo not drawn),35,i,102,i,i,i,64,i,48
O=C1Nc2ccccc2C1(c1ccccc1)c1ccccc1,i,i,i,i,i,i,nt,nt,nt
CCC(=O)Nc1ccc(C(=O)COC(=O)c2nc3nccc(C)n3n2)cc1,44,109,i,i,i,i,nt,i,i
CCCCNC(=O)C1c2ccccc2OCC(=O)N1Cc1ccc2c(c1)OCO2 (stereo not drawn),i,nt,nt,i,i,i,nt,nt,nt
CCC(CC)C(=O)N(C)c1c(C)nc2c(OCC3CCCCC3)cccn12,i,i,i,i,i,i,nt,nt,nt
